Test results published in article PMC7346850 (ACS infectious diseases, 2020).
Entries after “also recorded” stand apart in the source; their conditions may differ.

Tests used:
HepG2 cells = test: Cytotoxicity against HepG2; type: cell-based; conditions: Homo sapiens, HepG2, read-out: EC50 HepG2 cells
[1] = tested on: chloroquine-resistant P. falciparum Dd2 cells; test: Antiplasmodial dose-response, cell-based SYBR Green I assay, Dd2; design: species or system Plasmodium falciparum
Procedure, shortened: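 Chloroquine-resistant P. falciparum Dd2 cultures were tested in dose–response with a cell-based SYBR Green I growth assay to obtain EC50. Each reported value comes from three independent experiments.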

- EC50 ([1]; Plasmodium falciparum, DD2, read-out: EC50 Dd2 cells): 76.7 ± 0.74 µM
Compound: COC(=O)[C@@H]1[C@H]2C[C@H]3c4[nH]c5ccccc5c4CCN3C[C@@H]2CC[C@@H]1O [Y, yohimbine]
- EC50 (HepG2 cells): > 100 µM
- antiplasmodial activity (in words) ([1]; P. falciparum Dd2 cells): no antiplasmodial activities; also recorded: no antiplasmodial activity
